From ChEMBL document CHEMBL1155764, “Cytotoxicity of Rhamnosylanthraquinones and Rhamnosylanthrones from Rhamnus nepalensis” (J Nat Prod, 2001)

Each compound was assayed on Mus musculus (assay: Toxicity in mouse P388 cells xenografted CDF1 mouse assessed as survival time at 10 mg/kg, ip). Conditions: in vivo; call rule not given here.
Assay type: organism-based
Set-up: dose 10 mg/kg, route intraperitoneal
Procedure, shortened: (§1)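 Two CDF1 mice per dose received P388 leukaemia cells intravenously, then a single intraperitoneal injection of the compound at 10, 5 or 2.5 mg/kg. The read-out was survival time in days after injection, compared with the average survival of the grafted mice.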
`CC(=O)O[C@@H]1[C@@H](O)[C@H](C)O[C@@H](Oc2cc(O)c3c(c2)Cc2cc(C)cc(O)c2C3=O)[C@@H]1OC(C)=O` [PRINOIDIN] was tested, and the Survival was 2 days.

These compounds were tested on Mus musculus (assay: Toxicity in mouse P388 cells xenografted CDF1 mouse assessed as survival time at 5 mg/kg, ip). Conditions: in vivo.
Assay type: organism-based
Set-up: dose 5 mg/kg, route intraperitoneal
Procedure, shortened: as §1
For `CC(=O)O[C@@H]1[C@@H](O)[C@H](C)O[C@@H](Oc2cc(O)c3c(c2)Cc2cc(C)cc(O)c2C3=O)[C@@H]1OC(C)=O` [PRINOIDIN], the Survival was 4 days.

These compounds were tested on Mus musculus (assay: Toxicity in mouse P388 cells xenografted CDF1 mouse assessed as survival time at 2.5 mg/kg, ip). Conditions: in vivo.
Assay type: organism-based
Set-up: dose 2.5 mg/kg, route intraperitoneal
Procedure, shortened: as §1
Compound `CC(=O)O[C@@H]1[C@@H](O)[C@H](C)O[C@@H](Oc2cc(O)c3c(c2)Cc2cc(C)cc(O)c2C3=O)[C@@H]1OC(C)=O` [PRINOIDIN] has a Survival of 7 days.

These compounds were tested on KB (assay: Cytotoxicity against human KB cells). Conditions: Homo sapiens, KB; read-out: IC50.
Assay type: functional, cell-based
`CC(=O)O[C@@H]1[C@@H](O)[C@H](C)O[C@@H](Oc2cc(O)c3c(c2)[C@H]([C@H]2c4cc(C)cc(O)c4C(=O)c4c(O)cc(O)cc42)c2cc(C)cc(O)c2C3=O)[C@@H]1OC(C)=O` was tested, and the IC50 was 1.3 µM.
In the case of `Cc1cc(O)c2c(c1)[C@H]([C@H]1c3cc(C)cc(O)c3C(=O)c3c(O)cc(O)cc31)c1cc(O)cc(O)c1C2=O`, the IC50 is reported as 2.5 µM.
Work on `Cc1cc(O)c2c(c1)[C@H]([C@@H]1c3cc(C)cc(O)c3C(=O)c3c(O)cc(O)cc31)c1cccc(O)c1C2=O` yielded an IC50 of 3.4 µM.
`CC(=O)O[C@@H]1[C@@H](O)[C@H](C)O[C@@H](Oc2cc(O)c3c(c2)[C@H]([C@H]2c4cc(C)cc(O)c4C(=O)c4c(O)cc(O[C@@H]5O[C@@H](C)[C@H](OC(C)=O)[C@@H](O)[C@H]5OC(C)=O)cc42)c2cc(C)cc(O)c2C3=O)[C@@H]1OC(C)=O` was tested, and the IC50 was 0.8 µM.
For `Cc1cc(O)c2c(c1)[C@@H]([C@H]1c3cc(C)cc(O)c3C(=O)c3c(O)cc(O)cc31)c1cccc(O)c1C2=O`, the IC50 was 1.2 µM.
`CC(=O)O[C@@H]1[C@@H](O)[C@H](C)O[C@@H](Oc2cc(O)c3c(c2)Cc2cc(C)cc(O)c2C3=O)[C@@H]1OC(C)=O` [PRINOIDIN] showed an IC50 of 0.045 µM.
Compound `CC(=O)O[C@@H]1[C@@H](O)[C@H](C)O[C@@H](Oc2cc(O)c3c(c2)[C@H]([C@H]2c4cc(C)cc(O)c4C(=O)c4c(O)cc(O[C@@H]5O[C@@H](C)[C@H](O)[C@@H](OC(C)=O)[C@H]5OC(C)=O)cc42)c2cc(C)cc(O)c2C3=O)[C@@H]1OC(C)=O` has an IC50 of 0.9 µM.
With `COc1cccc2c1C(=O)c1c(O)c3c(c(O)c1C2=O)C[C@@](O)(C(=O)CO)C[C@@H]3O[C@H]1C[C@H](N)[C@H](O)[C@H](C)O1` [DOXORUBICIN] the IC50 was 0.2 µM.
`Cc1cc(O)c2c(c1)Cc1cc(O)cc(O)c1C2=O` [EMODIN ANTHRONE] was tested, and the IC50 was 3.9 µM.
`Cc1cc(O)c2c(c1)[C@H]([C@H]1c3cccc(O)c3C(=O)c3c(O)cc(C)cc31)c1cccc(O)c1C2=O` was tested, and the IC50 was 0.2 µM.
`CC(=O)O[C@@H]1[C@@H](O)[C@H](C)O[C@@H](Oc2cc(O)c3c(c2)[C@@H]([C@H]2c4cc(C)cc(O)c4C(=O)c4c(O)cc(O)cc42)c2cc(C)cc(O)c2C3=O)[C@@H]1OC(C)=O` showed an IC50 of 0.8 µM.
In the case of `CC(=O)O[C@@H]1[C@@H](O)[C@H](C)O[C@@H](Oc2cc(O)c3c(c2)[C@@H]([C@@H]2c4cc(C)cc(O)c4C(=O)c4c(O)cc(O)cc42)c2cc(C)cc(O)c2C3=O)[C@@H]1OC(C)=O`, the IC50 is reported as 3.3 µM.
Work on `Cc1cc(O)c2c(c1)[C@@H]([C@H]1c3cc(C)cc(O)c3C(=O)c3c(O)cc(O)cc31)c1cc(O)cc(O)c1C2=O` yielded an IC50 of 1.1 µM.
Work on `Cc1cc(O)c2c(c1)[C@H]([C@@H]1c3cccc(O)c3C(=O)c3c(O)cc(C)cc31)c1cccc(O)c1C2=O` yielded an IC50 of 1.2 µM.
`CC(=O)O[C@@H]1[C@@H](OC(C)=O)[C@H](Oc2cc(O)c3c(c2)C(C(C)=O)c2cc(C)cc(O)c2C3=O)O[C@@H](C)[C@H]1OC(C)=O` (some centres not stated) was tested, and the IC50 was 0.07 µM.
`Cc1cc(O)c2c(c1)[C@@H]([C@H]1c3cccc(O)c3C(=O)c3c(O)cc(C)cc31)c1cc(O)cc(O)c1C2=O` gave an IC50 of 1.8 µM.
`Cc1cc(O)c2c(c1)[C@H]([C@H]1c3cc(C)cc(O)c3C(=O)c3c(O)cc(O)cc31)c1cccc(O)c1C2=O` was tested, and the IC50 was 1.4 µM.
For `CC(=O)O[C@@H]1[C@@H](O)[C@H](C)O[C@@H](Oc2cc(O)c3c(c2)[C@H]([C@@H]2c4cc(C)cc(O)c4C(=O)c4c(O)cc(O)cc42)c2cc(C)cc(O)c2C3=O)[C@@H]1OC(C)=O`, the IC50 was 4.5 µM.
`CC(=O)O[C@@H]1[C@@H](O)[C@H](C)O[C@@H](Oc2cc(O)c3c(c2)[C@@H]([C@@H]2c4cc(C)cc(O)c4C(=O)c4c(O)cc(O[C@@H]5O[C@@H](C)[C@H](OC(C)=O)[C@@H](O)[C@H]5OC(C)=O)cc42)c2cc(C)cc(O)c2C3=O)[C@@H]1OC(C)=O` showed an IC50 of 1 µM.
Work on `CC(=O)O[C@@H]1[C@@H](O)[C@H](C)O[C@@H](Oc2cc(O)c3c(c2)C(=O)c2cc(C)cc(O)c2C3=O)[C@@H]1OC(C)=O` yielded an IC50 of 1.9 µM.
Compound `CC(=O)O[C@@H]1[C@@H](O)[C@H](C)O[C@@H](Oc2cc(O)c3c(c2)[C@H]([C@@H]2c4cc(C)cc(O)c4C(=O)c4c(O)cc(O[C@@H]5O[C@@H](C)[C@H](O)[C@@H](OC(C)=O)[C@H]5OC(C)=O)cc42)c2cc(C)cc(O)c2C3=O)[C@@H]1OC(C)=O` has an IC50 of 2.5 µM.
`CC(=O)O[C@@H]1[C@@H](O)[C@H](C)O[C@@H](Oc2cc(O)c3c(c2)[C@H]([C@@H]2c4cc(C)cc(O)c4C(=O)c4c(O)cc(O[C@@H]5O[C@@H](C)[C@H](OC(C)=O)[C@@H](O)[C@H]5OC(C)=O)cc42)c2cc(C)cc(O)c2C3=O)[C@@H]1OC(C)=O` gave an IC50 of 1.2 µM.

Same assay, conditions: kb
With `CC(=O)O[C@@H]1[C@@H](O)[C@H](C)O[C@@H](Oc2cc(O)c3c(c2)C(=O)c2cc(C)cc(O)c2C3=O)[C@@H]1O` the IC50 was “Not Active”.
In the case of `Cc1cc(O)c2c(c1)C(=O)c1cc(O)cc(O)c1C2=O` [EMODIN], the IC50 is reported as “Not Active”.
For `CC(=O)Oc1cc(C)cc2c1C(=O)c1c(OC(C)=O)cc(O[C@@H]3O[C@@H](C)[C@H](OC(C)=O)[C@@H](OC(C)=O)[C@H]3OC(C)=O)cc1C2=O` [FRANGULIN A PERACETATE], the IC50 was “Not Active”.
With `COc1cc(O)c2c(c1)C(=O)c1cc(C)cc(O)c1C2=O` [PHYSCION] the IC50 was “Not Active”.
In the case of `CC(=O)O[C@H]1[C@H](Oc2cc(O)c3c(c2)C(=O)c2cc(C)cc(O)c2C3=O)O[C@@H](C)[C@H](O)[C@H]1O`, the IC50 is reported as “Not Active”.
For `CC(=O)O[C@@H]1[C@@H](OC(C)=O)[C@H](C)O[C@@H](Oc2cc(O)c3c(c2)C(=O)c2cc(C)cc(O)c2C3=O)[C@@H]1OC(C)=O`, the IC50 was “Not Active”.
With `Cc1cc(O)c2c(c1)C(=O)c1cccc(O)c1C2=O` [CHRYSOPHANOL] the IC50 was “Not Active”.
